Screening results (PubChem)
Shown are actives, neighbours in structure and some others; about 1.3% of the full set was active somewhere.
CASP6 VEID inh: inhibitors of human caspase-6; P55212; purified caspase-6, Z-VEID-R110 cleavage fluorescence; hit rate 0.53% among 350,000; AID 686996; inhibition, % at 12.5 µM;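 active = mean inhibition across replicates at least about 35%, with every replicate also reaching that limit, limit read from the data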
Target sequence (P55212 24-179 limits assumed): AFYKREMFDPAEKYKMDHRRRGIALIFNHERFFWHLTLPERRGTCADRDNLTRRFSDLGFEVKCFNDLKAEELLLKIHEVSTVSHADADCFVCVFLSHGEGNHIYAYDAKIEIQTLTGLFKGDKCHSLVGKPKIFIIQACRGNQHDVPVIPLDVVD
Target sequence (P55212 194-293 limits assumed): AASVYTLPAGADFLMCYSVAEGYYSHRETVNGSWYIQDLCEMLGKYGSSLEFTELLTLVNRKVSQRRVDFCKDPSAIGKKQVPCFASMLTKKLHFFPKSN
TDP2 inh: blocks human TDP2 phosphodiesterase activity | recombinant TDP2, T5PNP hydrolysis, p-nitrophenol absorbance 415 nm | inhibition, % at 12.8 µM | hit rate 0.34% among 370,000 | AID 720702;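 active = inhibition above the mean of all tested compounds plus 3 SD, set per campaign, cut at about 25% in these data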
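Evaluation: % inhibition relative to enzyme-containing and enzyme-free wells. Material: recombinant human TDP2. Benchmarks: enzyme-free and DMSO wells. Timing: enzyme reaction with compound for 2 h at 37 °C. Compound dosing: 12.8 µM only. Measured by: p-Nitrophenol epi absorbance. Reagent: T5PNP substrate at 5 mM, a TopII-DNA adduct mimic. Replication: single well per compound.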
NSD2 HMT inh: inhibitors of human histone methyltransferase NSD2; O96028; NSD2 peptide methylation, AlphaScreen, 120 min; inhibition, % at 12.5 µM; hit rate 0.54% among 310,000; in the data active = inhibition above about 50%
LEDGF integ inh: blocks HIV-1 LEDGF/p75-dependent DNA integration | TR-FRET IN-LEDGF/p75 DNA integration, Eu/Cy5 | inhibition, % at 3.7 µM | hit rate 0.64% among 370,000 | AID 743269;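 active = inhibition above the screen-wide mean plus 3 SD, cut at about 13% in these data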;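 note: signal is the Cy5 over europium emission ratio at 671 and 618 nm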
UCH37 DUB inh: blocks the human deubiquitinase UCH37; inhibition, % (no concentration beside the values); hit rate 0.33% among 330,000; purified proteasome/UCH37, Ub-AMC cleavage fluorescence; Q9Y5K5;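 active = mean inhibition over replicate wells above about 20%, limit read from the data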
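Material: Human UCH37 enzyme supplied as purified proteasome complex | Schedule: 30 min compound-proteasome preincubation then 25 min substrate reaction, room temperature | Detection: AMC fluorescence from Ub-AMC cleavage, excitation 355 nm, emission 460 nm | Benchmarks: Wells without proteasome as full block, compound-free enzyme plus substrate as uninhibited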
Alpha artifact: AlphaScreen assay artifact in NSD2 counter-screen; AC35, µM (series often up to 10 µM); shares compounds with NSD2 HMT inh; AlphaScreen artifact counterscreen, preloaded methylated H4 peptide; AID 1053174; hit rate 9.4% among 1,500; call rule not given here
A number is an active result; i = inactive; nt = no result given.

SMILES	CASP6 VEID inh	TDP2 inh	NSD2 HMT inh	LEDGF integ inh	UCH37 DUB inh	Alpha artifact
COCCN(C(=O)CCC(=O)Nc1ccccn1)C(C(=O)NC(C)C)c1ccc(Cl)cc1 (configuration not stated)	i	i	i	i	i	nt
CCN(C(=O)/C=C/c1ccc2c(c1)OCO2)c1ccccc1	nt	i	62	i	i	i
CCOC(=O)c1c(C#N)c(SCC(=O)Nc2ccc(OC)cc2)nc2c1CN(CC)CC2	nt	i	70	i	i	i
Cc1cccc(NC(=O)Cn2nnc3sc4c(c3c2=O)CC(C)(C)OC4)c1	i	i	i	i	i	nt
CCN(CC)CCCNc1cc(C(F)(F)F)c(C#N)c2nc3ccccc3n12	i	i	56	i	i	i
COCCN(C(=O)CCC(=O)Nc1ccccn1)C(C(=O)NC(C)C)c1ccc(C)cc1 (configuration not stated)	nt	i	59.7	i	i	i
CN(C)c1ccnc(-n2cccc2C=NO)c1C#N	nt	nt	nt	nt	i	nt
O=C1c2ccccc2-c2nccnc21	nt	i	nt	i	i	nt
COc1ccccc1C=NNC(=O)NN=Cc1ccccc1OC	i	i	i	i	i	nt
COC(=O)c1ccc(CNC(=O)COC(=O)c2cc(Cl)ccc2O)cc1	i	i	i	i	i	nt
Nc1nonc1C(=O)NN=Cc1ccc(Br)o1	nt	nt	nt	nt	i	nt
Cc1cc(/C=C(/C#N)c2nc3ccccc3[nH]2)c(C)n1-c1cc(C(=O)O)cc(C(=O)O)c1	nt	i	76.2	i	i	i
Cc1cccc(N2NC(=O)/C(=C/c3ccc(-c4ccc(Cl)c(C(=O)O)c4)o3)C2=O)c1	51.8	i	76.3	i	i	i
COc1ccccc1NC(C)=O	nt	i	i	i	i	nt
CC(=O)NC(c1ccccc1)c1cc([N+](=O)[O-])c2cccnc2c1O (configuration not stated)	i	i	i	i	i	nt
COc1cccc(/C=C2\N=C(SC)SC2=O)c1OC	nt	i	98.7	i	i	i
Cc1cc[n+](CC(=O)Nc2ccccc2)cc1	i	i	i	i	i	nt
CN(C)c1ccc(C=c2c3ccccc3n3c2c2c([n+]3C)CCCC2)cc1	nt	i	71.3	i	nt	4.45µM
O=C(NN=Cc1ccccc1Br)C1CC1	nt	nt	nt	nt	i	nt
CCOc1ccc(NC(=O)C(=O)NN=Cc2ccc(CNS(=O)(=O)c3ccccc3)o2)cc1	nt	nt	nt	nt	i	nt
O=C(C[C@@H]1C[C@H]2c3cc(NC(=O)NC4CCCCC4)ccc3O[C@H]2[C@@H](CO)O1)NCc1ccccn1	i	nt	nt	nt	nt	nt
O=C(Cc1cccs1)NN=C/C=C\c1ccco1	nt	nt	nt	nt	i	nt
CCn1c(-c2cc3c(C(F)(F)F)nn(C)c3s2)n[nH]c1=S	nt	i	52	i	i	i
CN1CCCCc2c1nc1ccccc1c2N (tested in a mixture with another compound)	nt	i	83	i	i	i
C/C(=N\O)C(C)Oc1ccc(Cl)cc1 (configuration not stated)	i	i	65.1	i	nt	i
SMILES	CASP6 VEID inh	TDP2 inh	NSD2 HMT inh	LEDGF integ inh	UCH37 DUB inh	Alpha artifact
COc1cccc(NC(=O)COc2nc3ccccc3nc2C)c1	i	i	i	i	i	nt
O=c1c2ccccc2nc(COc2ccccc2)n1/N=C/c1ccc(O)c(O)c1	i	i	65	i	nt	i
COc1cc(NC(=O)c2[nH]c(C)c(C(C)=O)c2C)cc(OC)c1OC	i	i	121.0	i	i	i
COCCN(C(=O)CNC(=O)c1ccco1)C(C(=O)NC1CCCC1)c1ccc(OC)cc1 (configuration not stated)	i	i	110	i	i	i
Cc1nnc(SCC2=C(C(=O)O)N3C(=O)C(NC(=O)Cn4cnnn4)C3SC2)s1 (configuration not stated)	nt	i	nt	i	i	nt
Cc1ccc(NC(=S)N2CCC(NC(=O)c3cccc(F)c3)CC2)cc1	i	i	88.7	i	i	i
Cc1cccc(NC(=O)CNCC(=O)Nc2cccc(C)c2C)c1C	i	i	i	i	i	nt
CC(=O)Nc1ccc(C(C)=NNC(=O)C2CC2c2ccccc2)cc1 (configuration not stated)	nt	nt	nt	nt	i	nt
Cc1ccc(NC(=O)C[n+]2ccn(C3=C([O-])c4ccccc4C3=O)c2)cc1	i	i	89.2	i	i	i
O=S(=O)(/C=C/c1ccccc1)Nc1ccc(N2CCOCC2)cc1	nt	i	i	i	i	nt
CSC1=N/C(=C\c2ccccc2F)C(=O)S1	nt	i	i	i	i	nt
COc1ccc2[nH]c3c(=O)n(N=Cc4ccc(OC)c(CN5CCCC5)c4)c(C)nc3c2c1	nt	nt	nt	nt	i	nt
COc1ccc(/C=C2\N=C(C(C)(C)C)OC2=O)c(OC)c1	i	i	91.0	i	i	i
